Measured values as given in ChEMBL document CHEMBL4808162, “Constraining the Side Chain of C-Terminal Amino Acids in Apelin-13 Greatly Increases Affinity, Modulates Signaling, and Improves the Pharmacokinetic Profile” (J Med Chem, 2021).
Active and inactive are the calls of the source. No cut-off for these calls is given here.

Legend:
[1] = target: T1, Apelin receptor (Homo sapiens, UniProt P35414); assay: Agonist activity at human APJ receptor expressed in HEK293T cells co-expressing Galphai1 RlucII assessed as dissociation of Galphai1 from Gbetta/gamma subunit measured using coelenterazine luciferase substrate incubated for 5 mins by BRET assay; format: functional, cell-based, HEK293
T1 sequence (P35414 whole entry): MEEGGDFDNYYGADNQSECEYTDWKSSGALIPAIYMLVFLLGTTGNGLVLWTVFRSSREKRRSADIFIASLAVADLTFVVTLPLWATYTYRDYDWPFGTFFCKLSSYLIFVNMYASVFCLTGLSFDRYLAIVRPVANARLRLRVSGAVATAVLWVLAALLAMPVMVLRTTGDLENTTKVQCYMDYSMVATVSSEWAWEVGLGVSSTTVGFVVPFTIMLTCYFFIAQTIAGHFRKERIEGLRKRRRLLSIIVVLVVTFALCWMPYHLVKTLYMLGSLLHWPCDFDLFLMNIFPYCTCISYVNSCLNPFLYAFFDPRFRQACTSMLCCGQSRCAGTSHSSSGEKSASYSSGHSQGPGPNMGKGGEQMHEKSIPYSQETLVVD

[2] = test system: Rattus norvegicus; assay: Effect on mean arterial blood pressure in Sprague-Dawley rat at 65 nmol/kg, iv bolus injection measured after 1 min; format: functional, organism-based
Summary of the method: (§1)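 Male Sprague-Dawley rats (250−300 g) under ketamine/xylazine (87/13 mg/kg i.m.) on a thermostatic pad. Mean arterial pressure recorded through a right carotid catheter. Saline vehicle bolus given, then 5 min later the peptide i.v. at 19.6 nmol/kg (n = 5) or 65 nmol/kg.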

[3] = target: T2, Apelin receptor (Homo sapiens) (UniProt P35414); assay: Agonist activity at human APJ receptor expressed in HEK293 cells co-expressing Rlucll-beta-arrestin2 assessed as induction of beta-arrestin2 recruitment to receptor incubated for 30 mins by BRET assay relative to control; format: functional, cell-based
T2 sequence (whole entry): T1 sequence (P35414 whole entry)
Summary of the method: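 HEK293 cells transiently transfected with PEI, carrying hAPJ-GFP10 and RlucII-β-arrestin2. Cells replated at 50 000/well after 24 h, washed, and placed in HBSS. Ligand given at 10⁻⁵ to 10⁻¹¹ M for 30 min at room temperature. 5 μM coelenterazine 400A added, BRET² ratio GFP10/RlucII read. EC50 from dose-response fit; three experiments, each in triplicate.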

[4] = target: T1, Apelin receptor; assay: Agonist activity at human APJ receptor expressed in HEK293 cells co-expressing Rlucll-beta-arrestin2 assessed as induction of beta-arrestin2 recruitment to receptor incubated for 30 mins by BRET assay; format: functional, cell-based
[5] = target: T1, Apelin receptor; assay: Displacement of [125I] [NIe75,Tyr77]Pyr-apelin-13 from YFP-tagged human APJ receptor expressed in HEK293 cells incubated for 1 hr by gamma counting analysis; format: cell-based
[6] = target: T1, Apelin receptor; assay: Agonist activity at human APJ receptor expressed in HEK293T cells co-expressing PDZ-Rho-Gef-RLucll and rGFP-CAAX assessed as induction of recruitment of Galpha12 to cell membrane using coelenterazine luciferase substrate incubated for 5 mins by BRET assay; format: functional, cell-based, HEK293
[7] = Stability in Sprague-Dawley rat plasma assessed as half life measured up to 24 hrs by UPLC-MS analysis; format: ADME, cell-free
Summary of the method: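 Peptide (6 μL of 1 mM aqueous solution) incubated with 27 μL male Sprague-Dawley rat plasma at 37 °C. Time points 0, 1, 2, 4, 7, 24 h, or 0–120 min for labile peptides. Reaction quenched with acetonitrile-ethanol containing N,N-dimethylbenzamide internal standard, filtered, then UPLC-MS. t1/2 from one-phase exponential decay; at least three experiments.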

[8] = test system: Rattus norvegicus; assay: Hypotensive effect in Sprague-Dawley rat assessed as drop in mean arterial blood pressure at 19.6 nmol/kg, iv bolus injection measured after 1 min; format: functional; summary of the method: as §1
[9] = target: T2, Apelin receptor (Homo sapiens); assay: Agonist activity at human APJ receptor expressed in HEK293T cells co-expressing PDZ-Rho-Gef-RLucll and rGFP-CAAX assessed as induction of recruitment of Galpha12 to cell membrane using coelenterazine luciferase substrate incubated for 5 mins by BRET assay relative to control; format: functional, cell-based; settings: HEK293, filed as partial agonist
Summary of the method: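 HEK293T cells (35 000/well) transiently transfected with PEI 48 h before assay, carrying hAPJ, Gα12, Gβ1, Gγ1 and the ebBRET pair PDZ-RhoGEF-RLucII / rGFP-CAAX. Ligand stimulation for 5 min. Curves fitted as normalized variable-slope dose-response with Hill slope shared; eight experiments, each singly.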

Row | EC50 [1] | Emax [3] | EC50 [4] | Ki [5] | EC50 [6] | half-life [7] | Emax [9] | SMILES | Activity [2] | Activity [8]
1 | 22 nM | 53% | 367 nM | 13 nM | 141 nM |  |  | CCCC[C@H](NC(=O)[C@@H]1CCCN1C(=O)CNC(=O)[C@H](CCCCN)NC(=O)[C@H](Cc1cnc[nH]1)NC(=O)[C@H](CO)NC(=O)[C@H](CC(C)C)NC(=O)[C@H](CCCNC(=N)N)NC(=O)[C@@H]1CCCN1C(=O)[C@H](CCCNC(=N)N)NC(=O)[C@@H]1CCC(=O)N1)C(=O)N1CCC[C@H]1C(=O)N[C@H](Cc1cc(C2CCCC2)c(OCc2ccccc2)c(C2CCCC2)c1)C(=O)O | inactive | 
2 | 2.7 nM |  | 30 nM |  | 4.4 nM | 54 min | 46% | CCCC[C@H](NC(=O)[C@@H]1CCCN1C(=O)CNC(=O)[C@H](CCCCN)NC(=O)[C@H](Cc1cnc[nH]1)NC(=O)[C@H](CO)NC(=O)[C@H](CC(C)C)NC(=O)[C@H](CCCNC(=N)N)NC(=O)[C@@H]1CCCN1C(=O)[C@H](CCCNC(=N)N)NC(=O)[C@@H]1CCC(=O)N1)C(=O)N1CCC[C@H]1C(=O)N[C@](C)(Cc1ccc(OCc2ccccc2)cc1)C(=O)O |  | 30 mmHg
